Common to all, as to format: functional
Experiment [1] relates to Aspergillus niger. Put plainly: Percent growth of Aspergillus niger after 7 days of incubation. More on the design: concentration or dose not given beside the values. Put shortly:
(§1)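 Fungal plate assay: pyrone dissolved in absolute EtOH at 10mg/mL and pipetted 2 cm offset from the centre of the plate containing the organism. EtOH alone served as control. Growth is recorded as percentage of the organism after 72 h and after 7 days of incubation.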

Experiment [2] relates to Aspergillus niger. Kind of experiment: Percent growth of Aspergillus niger after 72 hours of incubation. Also on record: concentration or dose not given beside the values. In a few lines:
as §1

The subject of the next experiment is Bacillus subtilis. Put plainly: Antimicrobial activity against Bacillus subtilis was determined after 96 hours of incubation. Put shortly: (§2)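 Disk diffusion: cellulose disks loaded with test compound and placed on bacterial plates, with an EtOH control disk. Incubation 96 h. Read-out is the radius (mm) of the inhibition zone.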
The subject of experiment [3] is Botrytis cinerea. Kind of experiment: Percent growth of Botrytis cinerea after 7 days of incubation. More on the design: concentration or dose not given beside the values. Put shortly: as §1
Experiment [4] deals with Botrytis cinerea. Put plainly: Percent growth of Botrytis cinerea after 72 hours of incubation. More on the design: concentration or dose not given beside the values. In a few lines: as §1
A further experiment concerns Candida albicans. Put plainly: Antimicrobial activity against Candida albicans was determined after 48 hours of incubation. In a few lines:
(§3)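 Disk diffusion on yeast plates: cellulose disks carrying test compound, with an EtOH control. Incubation 48 h. The inhibition zone radius is recorded in mm.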

The subject of experiment [5] is Fusarium oxysporum. Put plainly: Percent growth of Fusarium oxysporum after 7 days of incubation. Also on record: concentration or dose not given beside the values. Put shortly: as §1
The subject of experiment [6] is Fusarium oxysporum. Put plainly: Percent growth of Fusarium oxysporum after 72 hours of incubation. More on the design: concentration or dose not given beside the values. Put shortly: as §1
A further experiment concerns Escherichia coli. Put plainly: Antimicrobial activity against Escherichia coli was determined after 96 hours of incubation. Put shortly:
as §2

Experiment [7] deals with Globisporangium ultimum. Kind of experiment: Percent growth of Pythium ultimum after 7 days of incubation. More on the design: concentration or dose not given beside the values. Put shortly:
as §1

Experiment [8] has as its system Globisporangium ultimum. Put plainly: Percent growth of Pythium ultimum after 72 hours of incubation. Also on record: concentration or dose not given beside the values. Put shortly: as §1
In experiment [9] the test system is Schizosaccharomyces pombe. Kind of experiment: Antimicrobial activity against Schizosaccharomyces pombe was determined after 48 hours of incubation. Put shortly:
as §3

Another experiment relates to Saccharomyces cerevisiae. Kind of experiment: Antimicrobial activity against Saccharomyces cerevisiae was determined after 48 hours of incubation. In a few lines: as §3
For experiment [10], the system named is Thanatephorus cucumeris. Put plainly: Percent growth of Rhizoctonia solani after 7 days of incubation. More on the design: concentration or dose not given beside the values. Put shortly: as §1
In experiment [11] the test system is Thanatephorus cucumeris. Put plainly: Percent growth of Rhizoctonia solani after 72 hours of incubation. Also on record: concentration or dose not given beside the values. Put shortly:
as §1

Another experiment has as its system Staphylococcus aureus. Put plainly: Antimicrobial activity against Staphylococcus aureus was determined after 96 hours of incubation. Put shortly:
as §2

Experiment [12] deals with Globisporangium mamillatum. Put plainly: Percent growth of Pythium mammillatum after 7 days of incubation. Also on record: concentration or dose not given beside the values. In a few lines: as §1
Experiment [13] concerns Globisporangium mamillatum. Kind of experiment: Percent growth of Pythium mammillatum after 72 hours of incubation. Also on record: concentration or dose not given beside the values. Put shortly: as §1

Structures are written as SMILES.

With `COc1cc(C)oc(=O)c1-c1ccc(C)cc1`, the Growth with Aspergillus niger [1] is reported as 100%; with Aspergillus niger [2] it was over 95%; with Botrytis cinerea [3], 100%; in the experiment on Botrytis cinerea [4], 58%; in the experiment on Fusarium oxysporum [5], 60%; in the experiment on Fusarium oxysporum [6], 11%. Moreover, the Growth was determined as 100% in the experiment with Globisporangium ultimum [7], 100% in the experiment on Globisporangium ultimum [8], 100% in the experiment on Thanatephorus cucumeris [10] and 55% in the experiment on Thanatephorus cucumeris [11]. Further, the Activity in the experiment with Bacillus subtilis is 16 mm; with Candida albicans it was 0 mm; in the experiment on Escherichia coli, 20 mm; in experiment [9] it was 0 mm; in the experiment with Saccharomyces cerevisiae it was 0 mm; with Staphylococcus aureus it was 0 mm.
Turning to `COc1cc(C)oc(=O)c1-c1ccc(C=O)cc1`, the Growth is given as over 95% with Aspergillus niger [1]; 83% in the experiment with Aspergillus niger [2]; 100% in the experiment on Botrytis cinerea [3]; 65% in the experiment on Botrytis cinerea [4]; 60% with Fusarium oxysporum [5]; 11% in the experiment on Fusarium oxysporum [6]. The Growth with Globisporangium ultimum [7] was 100%; in the experiment on Globisporangium ultimum [8], 100%; in the experiment with Thanatephorus cucumeris [10], 100%; in the experiment with Thanatephorus cucumeris [11], 79%. In addition, the Activity in the experiment with Bacillus subtilis stood at 6 mm; in the experiment with Candida albicans, 0 mm; with Escherichia coli it was 6 mm; in experiment [9], 0 mm; in the experiment on Saccharomyces cerevisiae it was 0 mm; in the experiment on Staphylococcus aureus it was 0 mm.
As for `CCCCC/C=C/c1c(OC)cc(C)oc1=O`, the Growth was 95% with Aspergillus niger [1]; 90% with Aspergillus niger [2]; 100% in the experiment on Botrytis cinerea [3]; 53% with Botrytis cinerea [4]; 56% in the experiment on Fusarium oxysporum [5]; 11% in the experiment with Fusarium oxysporum [6]. Also, the Growth was 100% in [12]; 42% in [13]; 75% in the experiment with Globisporangium ultimum [7]; 61% in the experiment with Globisporangium ultimum [8]; 100% with Thanatephorus cucumeris [10]; 47% in the experiment on Thanatephorus cucumeris [11]. The Activity is 20 mm in the experiment with Bacillus subtilis; 0 mm with Candida albicans; 0 mm with Escherichia coli; 0 mm in [9]; 0 mm in the experiment with Saccharomyces cerevisiae; 0 mm in the experiment on Staphylococcus aureus.
In the case of `COc1ccc(-c2c(OC)cc(C)oc2=O)cc1`, the Growth is 82% in the experiment with Aspergillus niger [1]; 70% with Aspergillus niger [2]; 100% with Botrytis cinerea [3]; 62% in the experiment on Botrytis cinerea [4]; 60% with Fusarium oxysporum [5]; 7% in the experiment with Fusarium oxysporum [6]. Moreover, the Growth is given as 100% in the experiment with Globisporangium ultimum [7], 100% with Globisporangium ultimum [8], 100% in the experiment on Thanatephorus cucumeris [10] and 81% with Thanatephorus cucumeris [11]. For the same compound, the Activity (with Bacillus subtilis; in the experiment on Candida albicans; in the experiment on Escherichia coli; in experiment [9]; in the experiment on Saccharomyces cerevisiae; in the experiment on Staphylococcus aureus) was 0 mm in each case.
In the case of `CCCCC/C=C/c1c(OC)cc(=O)oc1C`, the Growth was 95% in the experiment on Aspergillus niger [1]; 82% in the experiment on Aspergillus niger [2]; 100% in the experiment on Botrytis cinerea [3]; 12% with Botrytis cinerea [4]; 24% in the experiment with Fusarium oxysporum [5]; 7% in the experiment on Fusarium oxysporum [6]. The Growth in [12] is 94%; in experiment [13] it was 24%; in the experiment on Globisporangium ultimum [7] it was 100%; with Globisporangium ultimum [8] it was 100%; in the experiment on Thanatephorus cucumeris [10] it was 100%; in the experiment with Thanatephorus cucumeris [11], 33%. Also, the Activity in the experiment with Bacillus subtilis is 19 mm; with Candida albicans, 12 mm; in the experiment with Escherichia coli, 20 mm; in experiment [9] it was 26 mm; in the experiment on Saccharomyces cerevisiae, 12 mm; in the experiment on Staphylococcus aureus, 16 mm.
As to `COc1cc(C)oc(=O)c1-c1ccc(Cl)cc1`, the Growth with Aspergillus niger [1] is 95%; in the experiment with Aspergillus niger [2], over 95%; in the experiment with Botrytis cinerea [3], 100%; in the experiment on Botrytis cinerea [4], 58%; in the experiment on Fusarium oxysporum [5] it was 60%; in the experiment on Fusarium oxysporum [6], 8%. Also, the Growth with Globisporangium ultimum [7] is recorded as 100%; in the experiment with Globisporangium ultimum [8], 100%; in the experiment on Thanatephorus cucumeris [10], 100%; in the experiment with Thanatephorus cucumeris [11], 51%. For the same compound, the Activity in the experiment with Bacillus subtilis came out at 17 mm; in the experiment with Candida albicans, 0 mm; in the experiment on Escherichia coli, 18 mm; in experiment [9] it was 0 mm; in the experiment with Saccharomyces cerevisiae, 30 mm; in the experiment on Staphylococcus aureus, 0 mm.
On to `CCCC/C=C/c1c(OC)cc(=O)oc1C`, for which the Growth in the experiment with Aspergillus niger [1] is reported as over 95%; in the experiment with Aspergillus niger [2] it was 68%; with Botrytis cinerea [3] it was 100%; in the experiment with Botrytis cinerea [4], 33%; in the experiment with Fusarium oxysporum [5] it was 35%; with Fusarium oxysporum [6], 7%. For the same compound, the Growth turned out to be 92% in experiment [12]; 34% in experiment [13]; 100% with Globisporangium ultimum [7]; 100% with Globisporangium ultimum [8]; 93.4% with Thanatephorus cucumeris [10]; 41% in the experiment on Thanatephorus cucumeris [11]. Moreover, the Activity with Bacillus subtilis was determined as 17 mm; with Candida albicans, 18 mm; in the experiment on Escherichia coli, 18 mm; in [9], 31 mm; with Saccharomyces cerevisiae, 15 mm; in the experiment with Staphylococcus aureus it was 15 mm.
Regarding `CCCCCC/C=C/c1cc(C)oc(=O)c1`, the Growth amounted to 94% in the experiment on Aspergillus niger [1]; 89% in the experiment on Aspergillus niger [2]; 100% in the experiment on Botrytis cinerea [3]; 42% with Botrytis cinerea [4]; 30% in the experiment on Fusarium oxysporum [5]; 5% with Fusarium oxysporum [6]. Besides, the Growth with Globisporangium ultimum [7] is 100%; in the experiment on Globisporangium ultimum [8], 100%; in the experiment with Thanatephorus cucumeris [10] it was 100%; in the experiment with Thanatephorus cucumeris [11] it was 44%. Moreover, the Activity in the experiment with Bacillus subtilis came out at 18 mm; in the experiment with Candida albicans, 20 mm; in the experiment with Escherichia coli it was 20 mm; in [9], 29 mm; with Saccharomyces cerevisiae it was 0 mm; in the experiment on Staphylococcus aureus, 18 mm.
For `COc1cc(C)oc(=O)c1-c1ccccc1`, the Growth is 100% in the experiment with Aspergillus niger [1]; over 95% in the experiment on Aspergillus niger [2]; 100% with Botrytis cinerea [3]; 63% in the experiment with Botrytis cinerea [4]; 60% in the experiment on Fusarium oxysporum [5]; 7.4% in the experiment with Fusarium oxysporum [6]. In addition, the Growth with Globisporangium ultimum [7] amounted to 100%; in the experiment on Globisporangium ultimum [8] it was 100%; in the experiment on Thanatephorus cucumeris [10], 100%; with Thanatephorus cucumeris [11], 75%. For the same compound, the Activity is 6 mm in the experiment with Bacillus subtilis; 0 mm in the experiment with Candida albicans; 0 mm in the experiment on Escherichia coli; 0 mm in experiment [9]; 0 mm in the experiment on Saccharomyces cerevisiae; 0 mm in the experiment with Staphylococcus aureus.
Regarding `CCC/C=C/c1c(OC)cc(C)oc1=O`, the Growth is over 95% in the experiment on Aspergillus niger [1]; 93% in the experiment with Aspergillus niger [2]; 100% in the experiment with Botrytis cinerea [3]; 56% with Botrytis cinerea [4]; 48% in the experiment with Fusarium oxysporum [5]; 8% in the experiment on Fusarium oxysporum [6]. The Growth in experiment [12] came to 100%; in [13] it was 43%; in the experiment on Globisporangium ultimum [7], 80%; with Globisporangium ultimum [8] it was 67%; in the experiment on Thanatephorus cucumeris [10], 100%; in the experiment with Thanatephorus cucumeris [11] it was 44%. For the same compound, the Activity in the experiment with Bacillus subtilis is 18 mm; in the experiment on Candida albicans, 0 mm; in the experiment with Escherichia coli, 21 mm; in experiment [9], 13 mm; with Saccharomyces cerevisiae it was 0 mm; in the experiment with Staphylococcus aureus, 0 mm.
With `CCCC/C=C/c1c(OC)cc(C)oc1=O`, the Growth was 91% with Aspergillus niger [1]; 77% in the experiment with Aspergillus niger [2]; 100% with Botrytis cinerea [3]; 51% in the experiment on Botrytis cinerea [4]; 48% in the experiment on Fusarium oxysporum [5]; 8% in the experiment with Fusarium oxysporum [6]. For the same compound, the Growth in [12] was determined as 100%; in experiment [13], 35%; with Globisporangium ultimum [7], 57%; in the experiment on Globisporangium ultimum [8] it was 37%; in the experiment with Thanatephorus cucumeris [10], 100%; in the experiment on Thanatephorus cucumeris [11], 43%. Further, the Activity in the experiment on Bacillus subtilis was determined as 19 mm; in the experiment on Candida albicans, 0 mm; in the experiment on Escherichia coli it was 20 mm; in [9], 0 mm; in the experiment on Saccharomyces cerevisiae, 0 mm; in the experiment on Staphylococcus aureus, 21 mm.
Take `COc1cc(C)oc(=O)c1/C=C/c1ccccc1`: the Growth with Aspergillus niger [1] is listed as 100%; in the experiment on Aspergillus niger [2], over 95%; in the experiment on Botrytis cinerea [3], 100%; with Botrytis cinerea [4], 58%; in the experiment on Fusarium oxysporum [5], 60%; in the experiment with Fusarium oxysporum [6], 11%. Further, the Growth in the experiment with Globisporangium ultimum [7] was found to be 100%; in the experiment on Globisporangium ultimum [8] it was 100%; in the experiment with Thanatephorus cucumeris [10], 100%; in the experiment with Thanatephorus cucumeris [11] it was 92%. The Activity (in the experiment with Bacillus subtilis; with Candida albicans; in the experiment on Escherichia coli; in [9]; in the experiment on Saccharomyces cerevisiae; with Staphylococcus aureus) was 0 mm throughout.
